# What was measured:
# [1] = Solubility of the compound in alphaMEM containing 5% FCS and 1% DMSO by HPLC analysis; type: physicochemical
# Procedure, shortened: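 Saturated drug solutions were incubated at 37 °C in αMEM with 5% FCS and 1% DMSO. Dissolved drug was quantified by HPLC.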
# HCT-116 [2] = assay: Cytotoxicity against human HCT116 cells incubated for 4 hrs under anaerobic condition measured after 5 days by sulforhodamine B assay; type: functional, cell-based
# Procedure, shortened: (§1)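 STR-authenticated, mycoplasma-free HCT116 cells in αMEM + 5% FCS were seeded at 700 cells/well and allowed 2 h to attach. Drug was added from DMSO stocks (<1% DMSO) in serial 3-fold dilutions for 4 h, oxic or anoxic (Pd-catalyst anaerobic chamber, medium pre-equilibrated ≥3 days). After washing, cells regrew for 5 days before SRB staining and IC50 determination.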
# HCT-116 [3] = assay: Hypoxic cytotoxicity ratio of IC50 for human HCT116 cells under oxic condition to IC50 for human HCT116 cells under anoxic condition
# Procedure, shortened: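 HCT116 cells, 700 per well and attached 2 h, got a 4 h exposure to 3-fold serial dilutions (<1% DMSO) under air or in a Pd-catalyst anaerobic chamber with pre-equilibrated medium. Cells were washed, regrown 5 days, and stained with sulforhodamine B to give IC50. HCR = oxic IC50 / anoxic IC50.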
# HCT-116 [4] = assay: (§2) Hypoxia radiosensitization activity in human HCT116 cells assessed as survival ratio by measuring ratio of cell survival with 15 Gy radiation in absence to presence of compound at anoxic IC50 preincubated for 1 hr followed by 15 Gy irradiation measured after 10 days by methylene blue staining-based cell counting method; type: functional
# Procedure, shortened: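 Anoxic HCT116 cells were seeded at 10^5/well and treated at the anoxic IC50 concentration for 1 h at room temperature. They were irradiated with 15 Gy (60Co, ~2 Gy/min) in a sealed steel box, then plated clonogenically. Colonies of >50 cells were counted […]. SR15 = survival with radiation / survival with drug + radiation.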
# HCT-116 [5] = assay: (§3) Hypoxia radiosensitization activity in human HCT116 cells assessed as sensitizer enhancement ratio by measuring ratio of radiation dose for 1% survival in absence to presence of compound at 0.68 mM preincubated for 1 hr followed by irradiation measured after 10 days by methylene blue staining-based cell counting method; type: functional
# HCT-116 [6] = assay: as §3, with “method relative to misonidazole” for “method”; type: functional
# HCT-116 [7] = assay: as §2, with “with” for “with 15 Gy”, “0.68 mM” for “anoxic IC50”, “6 to 29” for “15”; type: functional
# HCT-116 [8] = assay: as §2, with “with” for “with 15 Gy”, “0.68 mM” for “anoxic IC50”, “6 to 29” for “15”, “method relative to misonidazole” for “method”; type: functional
# HCT-116 [9] = assay: Cytotoxicity against human HCT116 cells at anoxic IC50 incubated for 1 hr at 21 degC by clonogenic survival assay; conditions: hct-116, 1 h
# Mus musculus [10] = assay: Drug level in NIH-III mouse assessed as maximum achievable dose at 10 ml/kg, iv; type: ADME; conditions: in vivo
# Procedure, shortened: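 Non-tumor-bearing female NIH-III mice (~20 g) received freshly prepared solutions i.v. at 10 mL/kg in 0.9% saline with 1% DMSO, or saline with 2 molar equivalents NaHCO3 for phosphate prodrugs. MAD was the maximum dose that dissolved in the injection volume.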
# Plasma = assay: Cmax in plasma of NIH-III mouse xenografted with human HCT116 cells at 2.20 mmol/kg, iv administered as single dose by HPLC analysis; type: ADME, organism-based; design: dose 2.2 mmol/kg, route intravenous; conditions: in vivo
# Procedure, shortened: (§4)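 Female NIH-III mice bearing subcutaneous HCT116 xenografts (10^6 cells inoculated). At ca. 300 mm3 tumor size, a single i.v. dose was given at the MAD or 75% of the MTD. Vehicle was 0.9% saline with 1% DMSO, or saline with 2 molar equivalents NaHCO3 for phosphate prodrugs. Plasma and tumor were sampled at multiple times by cardiac puncture and excision, assayed by HPLC, and analysed noncompartmentally.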
# [11] = Tmax in plasma of NIH-III mouse xenografted with human HCT116 cells at 2.20 mmol/kg, iv administered as single dose by HPLC analysis; type: ADME, organism-based; conditions: 2.2 mmol/kg
# Procedure, shortened: (§5)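 Female NIH-III mice bearing subcutaneous HCT116 tumors (10^6 cells; ~300 mm3) got a single i.v. dose at the MAD or 75% of the MTD. Vehicle was saline with 1% DMSO, or saline with 2 equivalents of NaHCO3 for the phosphates. Plasma and tumor were sampled at multiple times by cardiac puncture and excision, drug was measured by HPLC, and Tmax came from noncompartmental analysis.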
# [12] = Cmax in tumor of NIH-III mouse xenografted with human HCT116 cells at 2.20 mmol/kg, iv administered as single dose by HPLC analysis; type: ADME, organism-based, Neoplasm; design: dose 2.2 mmol/kg, route intravenous; conditions: in vivo; procedure, shortened: as §4
# [13] = Tmax in tumor of NIH-III mouse xenografted with human HCT116 cells at 2.20 mmol/kg, iv administered as single dose by HPLC analysis; type: ADME, organism-based, Neoplasm; conditions: 2.2 mmol/kg; procedure, shortened: as §5
# HCT-116 [14] = assay: In vivo hypoxia radiosensitization activity in human HCT116 cells xenografted in NIH-III mouse assessed as survival ratio by measuring ratio of cell survival with 12.5 Gy radiation in absence to presence of compound at 2.20 mmol/kg, iv pretreated as single dose for 10 mins followed by irradiation measured after 18 hrs by excision assay; type: functional
# Mus musculus [15] = assay: Toxicity in NIH-III mouse xenografted with human HCT116 cells assessed as change in body weight with 12.5 Gy radiation at 2.20 mmol/kg, iv administered as single dose; conditions: in vivo
# [16] = Electrophilicity of the compound in pH 7 phosphate buffer assessed as one-electron reduction potential
# Procedure, shortened: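 The one-electron reduction potential was set by pulse radiolysis equilibria at pH 7.0 (2.5 mM phosphate), established within 20 µs against benzylviologen, methylviologen or triquat. ΔE came from equilibrium constants via the Nernst equation, at three concentration ratios and 22 ± 2 °C.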
# HCT-116 [17] = assay: as §3, with “2.1” for “0.68”; type: functional
# HCT-116 [18] = assay: as §3, with “2.1” for “0.68”, “method relative to misonidazole” for “method”; type: functional
# HCT-116 [19] = assay: as §2, with “with” for “with 15 Gy”, “2.1 mM” for “anoxic IC50”, “6 to 29” for “15”; type: functional
# HCT-116 [20] = assay: as §2, with “with” for “with 15 Gy”, “0.08 mM” for “anoxic IC50”, “6 to 29” for “15”; type: functional
# HCT-116 [21] = assay: as §2, with “with” for “with 15 Gy”, “0.08 mM” for “anoxic IC50”, “6 to 29” for “15”, “method relative to misonidazole” for “method”; type: functional
# HCT-116 [22] = assay: Cytotoxicity against human HCT116 cells incubated for 4 hrs under aerobic condition measured after 5 days by sulforhodamine B assay; type: cell-based; procedure, shortened: as §1
# HCT-116 [23] = assay: as §3, with “0.08” for “0.68”; type: functional
# HCT-116 [24] = assay: as §3, with “0.08” for “0.68”, “method relative to misonidazole” for “method”; type: functional
# HCT-116 [25] = assay: as §2, with “with” for “with 15 Gy”, “0.11 mM” for “anoxic IC50”, “6 to 29” for “15”; type: functional
# HCT-116 [26] = assay: as §2, with “with” for “with 15 Gy”, “0.11 mM” for “anoxic IC50”, “6 to 29” for “15”, “method relative to misonidazole” for “method”; type: functional
Structure (SMILES),solubility [1],IC50 (HCT-116 [2]),Ratio IC50 (HCT-116 [3]),Ratio (HCT-116 [4]),Activity (HCT-116 [9]),other results
O=[N+]([O-])c1nccn1CS(=O)(=O)NCCOP(=O)(O)O,185 mM,,,,,Drug uptake (Mus musculus [10]): 2.2 mmol/kg; Cmax (Plasma): 900 µM; Tmax [11]: 10 min; Cmax [12]: 320 µM; Tmax [13]: 10 min; Ratio (HCT-116 [14]): 10; Activity (Mus musculus [15]): Non-Toxic
O=[N+]([O-])c1cn(CS(=O)(=O)NCCN2CCOCC2)cn1,,3300 µM,1.3,7,Non-Toxic,
O=[N+]([O-])c1cncn1CS(=O)(=O)NCCN1CCOCC1,,2100 µM,1.4,60,Non-Toxic,Ratio (HCT-116 [17]): 1.43; fold change (FC) (HCT-116 [18]): 1.01; Ratio (HCT-116 [19]): 8.2
O=[N+]([O-])c1cncn1CS(=O)(=O)NCCOP(=O)(O)O,,,,,,Drug uptake (Mus musculus [10]): 2.2 mmol/kg; Cmax (Plasma): 1100 µM; Tmax [11]: 10 min; Cmax [12]: 140 µM; Tmax [13]: 30 min; Ratio (HCT-116 [14]): 13; Activity (Mus musculus [15]): Non-Toxic
O=[N+]([O-])c1cncn1CCS(=O)(=O)NCCOP(=O)(O)O,,,,,,Drug uptake (Mus musculus [10]): 2.2 mmol/kg; Ratio (HCT-116 [14]): 2.6
COCCNS(=O)(=O)Cn1ccnc1[N+](=O)[O-],,,,,Non-Toxic,Ratio (HCT-116 [20]): 2.9; fold change (FC) (HCT-116 [21]): 0.78; IC50 (HCT-116 [22]): 380 to 4800 µM
O=C(O)CNS(=O)(=O)Cn1ccnc1[N+](=O)[O-],59.3 mM,900 µM,10,4,Non-Toxic,IC50 (HCT-116 [22]): 380 to 4800 µM
COCC(O)Cn1ccnc1[N+](=O)[O-] (configuration not stated) [MISONIDAZOLE],> 100 mM,530 µM,>62.44,7.1,Non-Toxic,Activity [16]: -389 mV
O=[N+]([O-])c1nccn1CS(=O)(=O)NCCN1CCOCC1,450 mM,80 µM,50,10.5,Non-Toxic,Ratio (HCT-116 [23]): 1.28; fold change (FC) (HCT-116 [24]): 0.89; Ratio (HCT-116 [20]): 3.9; fold change (FC) (HCT-116 [21]): 0.51; IC50 (HCT-116 [22]): 380 to 4800 µM
O=[N+]([O-])c1nccn1CCS(=O)(=O)NCCOP(=O)(O)O,,,,,,Drug uptake (Mus musculus [10]): 2.2 mmol/kg; Cmax (Plasma): 1140 µM; Tmax [11]: 10 min; Cmax [12]: 390 µM; Tmax [13]: 10 min; Ratio (HCT-116 [14]): 2.9
O=[N+]([O-])c1cn(CS(=O)(=O)NCCO)cn1,,> 6000 µM,<0.5,,,
COCCNS(=O)(=O)Cn1cncc1[N+](=O)[O-],,,,,Non-Toxic,Ratio (HCT-116 [25]): 1.9; fold change (FC) (HCT-116 [26]): 0.44

# Further lines, with some results ahead:
solubility [1],Structure (SMILES),IC50 (HCT-116 [2]),Ratio IC50 (HCT-116 [3]),Ratio (HCT-116 [4]),Activity (HCT-116 [9]),other results
46.5 mM,Cc1ncc([N+](=O)[O-])n1CCS(=O)(=O)N1CCC(N(C)C)CC1,700 µM,2.9,12,Non-Toxic,Ratio (HCT-116 [5]): 1.67; fold change (FC) (HCT-116 [6]): 1.15; Ratio (HCT-116 [7]): 25; fold change (FC) (HCT-116 [8]): 2.3
16 mM,COCCNS(=O)(=O)CCn1cnc([N+](=O)[O-])c1,> 5300 µM,,9,Non-Toxic,Activity [16]: -538 mV
14.5 mM,Cc1ncc([N+](=O)[O-])n1CCS(=O)(=O)N1CCN(C)CC1,1600 µM,0.6,1.8,Non-Toxic,
2.77 mM,Cc1ncc([N+](=O)[O-])n1CCS(=O)(=O)N1CCOCC1,38 µM,1.5,1.33,Non-Toxic,
17 mM,COCCCNS(=O)(=O)CCn1c([N+](=O)[O-])cnc1C,3700 µM,1.2,5,Non-Toxic,
72.1 mM,O=C(O)CCNS(=O)(=O)Cn1ccnc1[N+](=O)[O-],4400 µM,1,2,Non-Toxic,IC50 (HCT-116 [22]): 380 to 4800 µM
59.4 mM,COCCNS(=O)(=O)CCn1ccnc1[N+](=O)[O-],400 µM,5,6.4,Non-Toxic,IC50 (HCT-116 [22]): 380 to 4800 µM; Activity [16]: -391 mV
> 53.8 mM,Cc1ncc([N+](=O)[O-])n1CCS(=O)(=O)NCCCN(C)C,1200 µM,3,8,Non-Toxic,
> 100 mM,O=[N+]([O-])c1cn(CCS(=O)(=O)NCCO)cn1,10900 µM,1,6.3,Non-Toxic,
16.1 mM,O=[N+]([O-])c1nccn1CS(=O)(=O)NCCN1CCCC1,11 µM,96,1.7,Non-Toxic,IC50 (HCT-116 [22]): 380 to 4800 µM
> 49.3 mM,Cc1ncc([N+](=O)[O-])n1CCS(=O)(=O)NCCO,400 µM,1.3,3.4,Non-Toxic,Ratio (HCT-116 [5]): 1.176; fold change (FC) (HCT-116 [6]): 0.82; Ratio (HCT-116 [7]): 1.616; fold change (FC) (HCT-116 [8]): 0.36
45.7 mM,CCN(CC)CCNS(=O)(=O)CCn1c([N+](=O)[O-])cnc1C,1300 µM,2,9,Non-Toxic,
44.1 mM,Cc1ncc([N+](=O)[O-])n1CCS(=O)(=O)NCCN1CCOCC1,800 µM,1.4,2.71,Non-Toxic,

# Source: ChEMBL document CHEMBL4033777, “Next-Generation Hypoxic Cell Radiosensitizers: Nitroimidazole Alkylsulfonamides” (J Med Chem, 2018)
